{"source": "paper PMC5164959", "about": "(Biochemical pharmacology, 2016)", "key": {"DGKα": {"target": "DGKα (Rattus norvegicus, UniProt P51556)", "sequence (P51556 whole entry)": "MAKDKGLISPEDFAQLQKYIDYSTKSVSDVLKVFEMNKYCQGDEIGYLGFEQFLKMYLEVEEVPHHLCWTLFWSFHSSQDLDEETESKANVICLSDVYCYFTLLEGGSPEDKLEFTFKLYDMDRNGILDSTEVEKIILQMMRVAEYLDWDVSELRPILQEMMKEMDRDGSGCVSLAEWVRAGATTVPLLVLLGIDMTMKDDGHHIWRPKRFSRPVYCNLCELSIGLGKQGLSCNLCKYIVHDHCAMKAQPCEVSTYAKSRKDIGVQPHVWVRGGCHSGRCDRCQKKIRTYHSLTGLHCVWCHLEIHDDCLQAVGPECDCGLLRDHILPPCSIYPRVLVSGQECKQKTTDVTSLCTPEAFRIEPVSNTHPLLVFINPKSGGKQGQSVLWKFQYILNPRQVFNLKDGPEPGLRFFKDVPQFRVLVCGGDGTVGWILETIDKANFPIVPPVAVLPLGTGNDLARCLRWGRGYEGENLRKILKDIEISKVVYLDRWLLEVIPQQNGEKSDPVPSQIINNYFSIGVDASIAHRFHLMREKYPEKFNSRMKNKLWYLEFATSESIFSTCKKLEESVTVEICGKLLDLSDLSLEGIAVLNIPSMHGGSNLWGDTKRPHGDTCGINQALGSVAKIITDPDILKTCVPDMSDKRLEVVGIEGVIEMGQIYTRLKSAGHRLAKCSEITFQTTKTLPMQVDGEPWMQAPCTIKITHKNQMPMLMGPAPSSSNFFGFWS", "test": "Kinase assay with purified DGKα and PC:DAG:PS liposomes", "assay_type": "biochemical", "settings": "for Vmax (ATP): ATP-dependent activity; for Vmax (DAG): DAG-dependent activity; for Decrease of Vmax of purified DGKα: 0.5 mol% drug", "procedure,_shortened": "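Rat FLAG-DGKα was expressed in HeLa cells by adenovirus (72 h) and purified on FLAG M2 beads. Reactions contained buffer B (MOPS pH 7.5), 1 mM CaCl2, 1 mM DTT and 4.75 mM PC:PS:DAG liposomes (5 mol% DAG), with test compound built into the liposomes at 0.5 or 2.0 mol% or added from DMSO. Reactions with [γ32P]-ATP ran 15 min at 25°C. Km and Vmax came from Michaelis-Menten non-linear regression.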"}, "PKC [1]": {"test_system": "PKC", "test": "PKC activation: phosphorylation of PKC substrates by western blot in HeLa cells", "assay_type": "cell-based, human", "settings": "40 μM, 30 min", "procedure,_shortened": "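HeLa cells were grown in DMEM with 5% FBS and treated 30 min with 4 or 40 μM test compound or 100 nM PMA, with or without 1 h pretreatment with 500 nM bisindolylmaleimide II. In separate runs, a 5-HT2AR agonist (10 μM, 6 h) was given with or without 40 μM antagonist. Lysates (50 μg) were immunoblotted for phospho-(Ser) PKC substrates; four independent experiments were quantified.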"}, "DGKι": {"target": "DGKι (Homo sapiens, UniProt O75912)", "sequence (O75912 1-1065 isoform O75912-1)": "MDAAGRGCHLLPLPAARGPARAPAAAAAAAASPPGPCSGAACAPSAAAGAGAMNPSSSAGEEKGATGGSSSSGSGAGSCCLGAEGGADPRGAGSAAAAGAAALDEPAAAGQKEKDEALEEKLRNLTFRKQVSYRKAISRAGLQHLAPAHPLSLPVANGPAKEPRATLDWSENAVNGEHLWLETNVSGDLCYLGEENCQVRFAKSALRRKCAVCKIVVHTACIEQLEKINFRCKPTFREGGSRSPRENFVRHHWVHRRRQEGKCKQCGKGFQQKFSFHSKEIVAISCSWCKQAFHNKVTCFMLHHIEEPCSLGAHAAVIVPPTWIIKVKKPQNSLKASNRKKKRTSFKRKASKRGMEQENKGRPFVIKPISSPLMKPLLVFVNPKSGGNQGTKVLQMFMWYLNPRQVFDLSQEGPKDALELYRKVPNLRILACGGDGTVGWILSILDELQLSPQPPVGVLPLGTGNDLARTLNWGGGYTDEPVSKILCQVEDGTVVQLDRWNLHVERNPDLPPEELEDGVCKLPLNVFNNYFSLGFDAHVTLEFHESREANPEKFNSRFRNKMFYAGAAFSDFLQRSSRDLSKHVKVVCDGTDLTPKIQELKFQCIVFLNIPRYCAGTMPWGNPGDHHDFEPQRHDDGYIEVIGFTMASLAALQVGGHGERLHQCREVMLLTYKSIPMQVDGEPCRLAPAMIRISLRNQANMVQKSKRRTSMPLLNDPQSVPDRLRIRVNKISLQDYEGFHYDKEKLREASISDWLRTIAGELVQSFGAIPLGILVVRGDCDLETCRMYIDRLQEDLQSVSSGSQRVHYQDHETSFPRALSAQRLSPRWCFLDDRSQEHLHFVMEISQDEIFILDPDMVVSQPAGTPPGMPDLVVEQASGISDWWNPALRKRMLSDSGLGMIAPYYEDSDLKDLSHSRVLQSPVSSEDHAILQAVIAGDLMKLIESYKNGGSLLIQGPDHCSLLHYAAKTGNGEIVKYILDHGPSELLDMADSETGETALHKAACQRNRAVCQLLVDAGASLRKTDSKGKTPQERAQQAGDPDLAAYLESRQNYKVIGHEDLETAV", "test": "Kinase assay with HEK 293T cell homogenate over-expressing DGKι", "assay_type": "biochemical"}, "5-HT3": {"target": "5-HT3 (Homo sapiens, UniProt P46098)", "sequence (P46098 24-478, species assumed)": "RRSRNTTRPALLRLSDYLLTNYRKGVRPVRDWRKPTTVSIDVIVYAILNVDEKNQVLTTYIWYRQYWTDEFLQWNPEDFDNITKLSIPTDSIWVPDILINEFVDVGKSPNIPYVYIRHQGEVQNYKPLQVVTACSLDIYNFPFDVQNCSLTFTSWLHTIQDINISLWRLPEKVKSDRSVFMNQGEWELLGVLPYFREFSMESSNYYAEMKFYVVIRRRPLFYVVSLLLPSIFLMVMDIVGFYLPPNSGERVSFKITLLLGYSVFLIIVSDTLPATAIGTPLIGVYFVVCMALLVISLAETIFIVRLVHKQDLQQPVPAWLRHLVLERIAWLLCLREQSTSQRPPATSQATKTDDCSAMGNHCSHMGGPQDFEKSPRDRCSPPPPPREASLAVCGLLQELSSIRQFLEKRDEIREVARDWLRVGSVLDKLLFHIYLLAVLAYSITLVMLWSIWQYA", "test": "Radioligand competition binding assay", "settings": "10 μM test compound, n=4", "procedure,_shortened": "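Run by the NIMH PDSP as a radioligand competition binding primary screen. Test compounds were applied at 10 μM, and the read-out was mean percent inhibition of radioligand binding (n=4).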"}, "PKC [2]": {"test_system": "PKC", "test": "PKC activation: phosphorylation of PKC substrates by western blot in U87 cells", "assay_type": "cell-based, human", "settings": "treatment for 30 min", "procedure,_shortened": "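Glioblastoma cells were treated 30 min with 4 or 40 μM test compound or 100 nM PMA, with or without 1 h pretreatment with 500 nM bisindolylmaleimide II. Cleared Triton lysates (50 μg) were run on 8.75% SDS-PAGE and probed with phospho-(Ser) PKC substrate antibody, detected by alkaline phosphatase chemiluminescence. Three independent experiments were quantified.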"}, "5-HT6": {"target": "5-HT6 (Homo sapiens, UniProt P50406)", "sequence (P50406 whole entry, species assumed)": "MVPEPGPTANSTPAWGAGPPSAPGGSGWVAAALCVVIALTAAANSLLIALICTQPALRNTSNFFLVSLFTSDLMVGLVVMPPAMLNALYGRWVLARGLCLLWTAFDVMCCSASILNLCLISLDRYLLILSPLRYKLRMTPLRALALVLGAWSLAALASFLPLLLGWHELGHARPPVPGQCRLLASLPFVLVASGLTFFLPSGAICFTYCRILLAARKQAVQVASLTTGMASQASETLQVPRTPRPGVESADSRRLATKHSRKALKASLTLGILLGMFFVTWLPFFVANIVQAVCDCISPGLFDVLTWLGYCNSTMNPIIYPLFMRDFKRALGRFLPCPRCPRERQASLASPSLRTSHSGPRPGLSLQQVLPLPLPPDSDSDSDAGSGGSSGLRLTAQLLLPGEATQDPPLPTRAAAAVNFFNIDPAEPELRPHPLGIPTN", "test": "Radioligand competition binding assay", "procedure,_shortened": "(§1)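 Run by the NIMH PDSP as radioligand competition binding assays. The primary screen used 10 μM test compound and reported mean percent inhibition of radioligand binding (n=4); above 50% counted as significant. At those receptors, IC50 values came from non-linear regression of competition binding isotherms and were converted to Ki with the Cheng-Prusoff equation.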"}, "DGKβ [3]": {"target": "DGKβ (Rattus norvegicus, UniProt P49621)", "test": "Kinase assay with HEK 293T cell homogenate over-expressing DGKβ", "assay_type": "biochemical", "settings": "20 μM inhibitor, dioleoyl DAG liposomes", "procedure,_shortened": "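Reactions contained 5 μg homogenate, 2 mM liposomes (10 mol% dioleoyl DAG, 40 mol% PS, 50 mol% PC), buffer B, 1 mM DTT, 1 mM CaCl2 and [γ32P]-ATP, 20 min at 30°C. Test compound was added from DMSO. Organic-phase 32P was counted and expressed as percent of DMSO control after subtracting the GFP-lysate background.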"}, "DGKε": {"test_system": "DGKε", "settings": "cited from earlier work"}, "DGKθ": {"target": "DGKθ (Homo sapiens, UniProt P52824)", "sequence (P52824 whole entry)": "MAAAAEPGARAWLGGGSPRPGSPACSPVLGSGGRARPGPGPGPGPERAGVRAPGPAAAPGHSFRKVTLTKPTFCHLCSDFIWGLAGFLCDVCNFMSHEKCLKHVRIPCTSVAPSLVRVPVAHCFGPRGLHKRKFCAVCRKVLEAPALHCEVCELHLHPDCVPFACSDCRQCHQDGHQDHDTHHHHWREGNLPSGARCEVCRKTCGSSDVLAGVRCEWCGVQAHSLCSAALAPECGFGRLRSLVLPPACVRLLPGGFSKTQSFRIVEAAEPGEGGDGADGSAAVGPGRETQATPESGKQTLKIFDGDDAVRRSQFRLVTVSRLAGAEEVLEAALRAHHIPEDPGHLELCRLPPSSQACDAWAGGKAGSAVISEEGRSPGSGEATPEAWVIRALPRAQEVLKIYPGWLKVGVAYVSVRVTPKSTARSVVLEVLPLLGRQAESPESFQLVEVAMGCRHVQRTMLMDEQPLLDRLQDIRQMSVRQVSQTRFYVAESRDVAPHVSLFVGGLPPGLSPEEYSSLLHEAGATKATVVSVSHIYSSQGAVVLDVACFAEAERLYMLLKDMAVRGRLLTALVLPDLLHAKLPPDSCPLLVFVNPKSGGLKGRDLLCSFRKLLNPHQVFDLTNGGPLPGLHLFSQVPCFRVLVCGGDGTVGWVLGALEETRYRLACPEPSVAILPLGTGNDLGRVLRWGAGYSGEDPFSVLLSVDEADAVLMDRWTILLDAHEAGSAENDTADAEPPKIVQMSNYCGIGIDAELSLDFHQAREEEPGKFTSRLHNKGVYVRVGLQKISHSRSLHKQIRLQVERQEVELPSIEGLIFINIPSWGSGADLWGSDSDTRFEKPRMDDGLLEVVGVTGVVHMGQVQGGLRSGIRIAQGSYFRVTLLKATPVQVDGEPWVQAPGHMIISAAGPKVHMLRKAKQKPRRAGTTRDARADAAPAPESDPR", "test": "Kinase assay with HEK 293T cell homogenate over-expressing DGKθ", "assay_type": "biochemical", "settings": "20 μM inhibitor, dioleoyl DAG liposomes", "procedure,_shortened": "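Reactions without CaCl2 contained 5 μg homogenate, 2 mM liposomes (10 mol% dioleoyl DAG, 40 mol% PS, 50 mol% PC), buffer B, 1 mM DTT and [γ32P]-ATP, 20 min at 30°C. Test compound was added from DMSO. Extracted 32P-lipid was counted, GFP-lysate normalized, and expressed as percent of DMSO control.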"}, "DGKβ [4]": {"test_system": "DGKβ", "settings": "30 μM R59022; cited from earlier work"}, "5-HT5A": {"target": "5-HT5A (Homo sapiens, UniProt P47898)", "sequence (P47898 whole entry, species assumed)": "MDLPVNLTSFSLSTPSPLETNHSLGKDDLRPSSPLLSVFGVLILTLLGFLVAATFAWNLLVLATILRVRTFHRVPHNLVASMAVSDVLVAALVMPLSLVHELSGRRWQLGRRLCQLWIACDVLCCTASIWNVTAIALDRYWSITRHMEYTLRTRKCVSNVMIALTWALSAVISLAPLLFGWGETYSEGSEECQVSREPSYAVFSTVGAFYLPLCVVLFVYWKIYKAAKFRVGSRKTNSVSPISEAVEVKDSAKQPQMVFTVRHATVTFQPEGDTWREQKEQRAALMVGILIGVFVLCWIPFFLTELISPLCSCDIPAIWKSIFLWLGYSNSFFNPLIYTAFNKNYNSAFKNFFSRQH", "test": "Radioligand competition binding assay", "procedure,_shortened": "as §1"}, "DGKγ": {"test_system": "DGKγ", "settings": "30 μM R59022; cited from earlier work"}, "5-HT2A": {"target": "5-HT2A (Homo sapiens, UniProt P28223)", "sequence (P28223 whole entry, species assumed)": "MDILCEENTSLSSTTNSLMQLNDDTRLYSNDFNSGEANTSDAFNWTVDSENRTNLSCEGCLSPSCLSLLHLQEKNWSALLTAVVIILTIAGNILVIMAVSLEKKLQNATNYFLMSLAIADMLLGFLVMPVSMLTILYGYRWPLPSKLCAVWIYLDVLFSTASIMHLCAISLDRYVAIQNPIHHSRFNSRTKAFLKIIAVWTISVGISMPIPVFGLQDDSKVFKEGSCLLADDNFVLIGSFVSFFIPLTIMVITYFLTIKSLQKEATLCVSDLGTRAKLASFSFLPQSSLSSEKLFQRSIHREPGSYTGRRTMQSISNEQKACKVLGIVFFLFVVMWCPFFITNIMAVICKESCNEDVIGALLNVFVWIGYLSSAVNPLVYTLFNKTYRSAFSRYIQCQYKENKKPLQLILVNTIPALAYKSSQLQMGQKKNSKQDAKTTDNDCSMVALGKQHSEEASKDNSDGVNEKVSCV", "test": "Radioligand competition binding assay"}, "5-HT2C": {"target": "T1, 5-HT2C (Homo sapiens, UniProt P28335)", "T1 sequence (P28335 33-458)": "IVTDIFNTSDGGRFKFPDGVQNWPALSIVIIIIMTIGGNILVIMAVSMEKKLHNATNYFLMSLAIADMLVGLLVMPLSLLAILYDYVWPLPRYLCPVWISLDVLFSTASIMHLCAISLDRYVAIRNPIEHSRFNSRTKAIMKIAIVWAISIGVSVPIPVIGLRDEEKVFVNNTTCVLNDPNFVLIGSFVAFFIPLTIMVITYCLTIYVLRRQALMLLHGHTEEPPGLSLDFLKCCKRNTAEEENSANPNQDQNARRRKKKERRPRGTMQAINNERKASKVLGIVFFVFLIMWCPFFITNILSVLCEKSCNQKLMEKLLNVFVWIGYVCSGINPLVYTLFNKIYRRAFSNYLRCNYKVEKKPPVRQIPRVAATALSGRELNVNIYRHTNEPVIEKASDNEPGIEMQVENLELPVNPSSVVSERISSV", "test": "Radioligand competition binding assay", "settings": "read-out: Ki 5-HT2C; Cheng-Prusoff from best-fit IC50"}, "5-HT1D": {"target": "5-HT1D (Homo sapiens, UniProt P28221)", "sequence (P28221 whole entry, species assumed)": "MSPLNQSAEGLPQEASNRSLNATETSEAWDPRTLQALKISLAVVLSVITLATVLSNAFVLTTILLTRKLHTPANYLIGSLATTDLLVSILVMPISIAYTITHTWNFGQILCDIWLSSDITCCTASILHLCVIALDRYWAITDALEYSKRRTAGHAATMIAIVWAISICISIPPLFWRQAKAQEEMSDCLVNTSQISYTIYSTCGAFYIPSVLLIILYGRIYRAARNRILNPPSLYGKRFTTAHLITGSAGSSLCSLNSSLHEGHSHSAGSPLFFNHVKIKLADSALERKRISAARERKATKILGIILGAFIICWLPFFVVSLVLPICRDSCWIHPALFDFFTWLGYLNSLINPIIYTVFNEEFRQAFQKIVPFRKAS", "test": "Radioligand competition binding assay", "procedure,_shortened": "as §1"}}, "note": "Like-named read-outs stand apart in the source and are kept apart here.", "data": [{"smiles": "Cc1nc2sccn2c(=O)c1CCN1CCC(=C(c2ccccc2)c2ccc(F)cc2)CC1", "note": "[R59022]", "values": [{"measurement": "Vmax (ATP)", "setting": "DGKα; 0.5 mol% drug in liposomes, 5 mol% DAG", "result": "32 ± 1", "unit": "nmol/min/mg"}, {"measurement": "Vmax (DAG)", "setting": "DGKα; 0.5 mol% drug in liposomes, 1 mM ATP", "result": "22 ± 1", "unit": "nmol/min/mg"}, {"measurement": "Decrease of Vmax of purified DGKα", "setting": "DGKα; in the context of ATP", "result": 25, "unit": "%"}, {"measurement": "Decrease of Vmax of purified DGKα", "setting": "DGKα; in the context of DAG", "result": 40, "unit": "%"}, {"measurement": "Vmax (ATP)", "setting": "DGKα; 2.0 mol% drug in liposomes, 5 mol% DAG", "result": "20 ± 1 ^† nmol/min/mg"}, {"measurement": "Vmax (DAG)", "setting": "DGKα; 2.0 mol% drug in liposomes, 1 mM ATP", "result": "16 ± 1.5", "unit": "nmol/min/mg"}, {"measurement": "Km", "setting": "DGKα; read-out: Km^app (ATP), 0.5 mol% drug in liposomes, 5 mol% DAG", "result": "50 ± 10", "unit": "µM"}, {"measurement": "Km", "setting": "DGKα; read-out: Km^app (ATP), 2.0 mol% drug in liposomes, 5 mol% DAG", "result": "30 ± 10", "unit": "µM"}, {"measurement": "Km", "setting": "DGKα; read-out: Km^app (DAG), 0.5 mol% drug in liposomes, 1 mM ATP", "result": "110 ± 20", "unit": "µM"}, {"measurement": "Km", "setting": "DGKα; read-out: Km^app (DAG), 2.0 mol% drug in liposomes, 1 mM ATP", "result": "100 ± 20", "unit": "µM"}, {"measurement": "Increase in phosphorylation of PKC downstream targets", "setting": "PKC [1]", "result": "about 2.5 fold"}, {"measurement": "Activity of DGKι, percent of control", "setting": "DGKι; 20 μM inhibitor, dioleoyl DAG liposomes, cell homogenate", "result": "not detectably inhibited"}, {"measurement": "IC50 for DGKι relative to IC50 for DGKα", "setting": "DGKι; fold higher than IC50 for DGKα", "result": "2–3 fold"}, {"measurement": "IC50", "setting": "DGKι; read-out: IC50 for DGKι, cell homogenate, 1 mM ATP, 10 mol% DAG", "result": "~60", "unit": "µM"}, {"measurement": "Percent Inhibition of Binding 5-HT3", "setting": "5-HT3", "result": 10.9, "unit": "%"}, {"measurement": "Activation of PKC", "setting": "PKC [2]", "result": "activate PKC"}, {"measurement": "Percent Inhibition of Binding 5-HT6", "setting": "5-HT6; 10 μM test compound, n=4", "result": 96.9, "unit": "%"}, {"measurement": "Ki", "setting": "5-HT6; read-out: Ki 5-HT6, Cheng-Prusoff from best-fit IC50", "result": 0.0553, "unit": "µM"}, {"measurement": "Activity of DGKβ, percent of control", "setting": "DGKβ [3]", "result": "not detectably inhibited"}, {"measurement": "Inhibition of DGKε", "setting": "DGKε", "result": "reported to inhibit"}, {"measurement": "Activity of DGKθ, percent of control", "setting": "DGKθ", "result": "not detectably inhibited"}, {"measurement": "Inhibition of DGKβ", "setting": "DGKβ [4]", "result": "did not inhibit"}, {"measurement": "Percent Inhibition of Binding 5-HT5A", "setting": "5-HT5A; 10 μM test compound, n=4", "result": 92.0, "unit": "%"}, {"measurement": "Ki", "setting": "5-HT5A; read-out: Ki 5-HT5A, Cheng-Prusoff from best-fit IC50", "result": 0.018, "unit": "µM"}, {"measurement": "Inhibition of DGKγ", "setting": "DGKγ", "result": "did not inhibit"}, {"measurement": "Percent Inhibition of Binding 5-HT2A", "setting": "5-HT2A; 10 μM test compound, n=4", "result": 98.2, "unit": "%"}, {"measurement": "Ki", "setting": "5-HT2A; read-out: Ki 5-HT2A, Cheng-Prusoff from best-fit IC50", "result": 0.0022, "unit": "µM"}, {"measurement": "Ki", "setting": "5-HT2C", "result": 0.0008, "unit": "µM"}, {"measurement": "Percent Inhibition of Binding 5-HT1D", "setting": "5-HT1D; 10 μM test compound, n=4", "result": 90.4, "unit": "%"}, {"measurement": "Ki", "setting": "5-HT1D; read-out: Ki 5-HT1D, Cheng-Prusoff from best-fit IC50", "result": 0.0123, "unit": "µM"}]}]}
